In publication PMC2889672 (Biochemistry, 2010):

Legend:
[1] = molecular target: T1, S. pneumoniae UPPS (Streptococcus pneumoniae serotype 4, UniProt Q97SR4); assay: Photo-cross-linking with Photo-probe and mass spectrometry; type: binding; details: 30 μM UPPS, 30 μM Photo-probe, UV 350 nm 10 min
T1 sequence (Q97SR4 1-252): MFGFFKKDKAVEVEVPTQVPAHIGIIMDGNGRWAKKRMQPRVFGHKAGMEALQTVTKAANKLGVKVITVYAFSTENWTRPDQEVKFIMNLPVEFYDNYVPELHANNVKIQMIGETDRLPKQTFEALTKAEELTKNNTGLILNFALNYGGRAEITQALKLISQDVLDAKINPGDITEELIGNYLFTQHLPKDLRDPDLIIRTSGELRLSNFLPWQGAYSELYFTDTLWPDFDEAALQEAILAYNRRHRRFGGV

[2] = molecular target: T1, S. pneumoniae UPPS; assay: Biomol Green assay of UPPS activity; type: biochemical
Procedure, shortened: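 His-tagged S. pneumoniae UPPS expressed in E. coli BL21(DE3) and purified by Ni-NTA and size exclusion, then mixed 1:2 (w/v) with liposomes of total E. coli lipid extract. Released phosphate quantified with Biomol Green reagent.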

[3] = molecular target: T1, S. pneumoniae UPPS; assay: Protein fluorescence binding experiments; details: excitation 285 nm; 1 μM UPPS, 5 μM compound
Procedure, shortened: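 Intrinsic protein fluorescence: emission scanned 300−500 nm at excitation 285 nm. Buffer: 100 mM HEPES pH 7.3, 0.5 mM MgCl2, 50 mM KCl, 1.25% DMSO. Test compound (final 5 μM) preincubated 15 min with UPPS (final 1 μM) before adding FsPP (15 μM), IsPP (40 μM) or both. Spectra are averages of two scans.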

| binding to and modification of UPPS in the absence of substrate [1] | IC50 [2] | change of intrinsic fluorescence of S. pneumoniae UPPS upon addition of compound [3] | SMILES |
| --- | --- | --- | --- |
| bound to and modified UPPS | 630 nM |  | O=C(Nc1ccc(C(=O)c2ccccc2)cc1)C1=C(O)C(CCc2ccccc2)NC1=O (stereo not shown) [Photo-probe, N-(4-Benzoylphenyl)-4-hydroxy-2-oxo-5-phenethyl-2,5-dihydro-1H-pyrrole-3-carboxamide] |
|  | 450 nM | increased | CC1(Cc2ccccc2)NC(=O)C(C(=O)Nc2ccc(C3CCCCC3)cc2)=C1O (stereo not shown) [compound 1, 5-benzyl-4-hydroxy-5-methyl-2-oxo-2,5-dihydro-1H-pyrrole-3-carboxylic acid (4-cyclohexylphenyl)amide] |
